Bioassay records deposited in PubChem by several laboratories.
This is a sample that favours compounds with a hit; in the whole collection about 1.9% have one here.
UBC13 polyUb: human UBC13 polyubiquitination inhibition | actives 0.47% (n = 330,000) | AID 485273 | inhibition, % at 20 µM | P61088 | UBC13 polyubiquitin chain formation, TR-FRET; in the data active = inhibition above about 45%, passing the limit was not always enough
SR-BI DiI inh: mouse SR-BI HDL lipid transfer inhibition. Q61009. ldlA[mSR-BI] CHO cells, DiI-HDL uptake fluorescence, 3 h. inhibition, % at 12.5 µM. actives 0.96% (n = 320,000). AID 488896;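 active = mean replicate inhibition of at least 70% and a set share of replicates each scoring 70 or more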;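 note: 0% = median of neutral control wells and 100% = median of positive control wells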
Target sequence (Q61009 whole entry, looked up): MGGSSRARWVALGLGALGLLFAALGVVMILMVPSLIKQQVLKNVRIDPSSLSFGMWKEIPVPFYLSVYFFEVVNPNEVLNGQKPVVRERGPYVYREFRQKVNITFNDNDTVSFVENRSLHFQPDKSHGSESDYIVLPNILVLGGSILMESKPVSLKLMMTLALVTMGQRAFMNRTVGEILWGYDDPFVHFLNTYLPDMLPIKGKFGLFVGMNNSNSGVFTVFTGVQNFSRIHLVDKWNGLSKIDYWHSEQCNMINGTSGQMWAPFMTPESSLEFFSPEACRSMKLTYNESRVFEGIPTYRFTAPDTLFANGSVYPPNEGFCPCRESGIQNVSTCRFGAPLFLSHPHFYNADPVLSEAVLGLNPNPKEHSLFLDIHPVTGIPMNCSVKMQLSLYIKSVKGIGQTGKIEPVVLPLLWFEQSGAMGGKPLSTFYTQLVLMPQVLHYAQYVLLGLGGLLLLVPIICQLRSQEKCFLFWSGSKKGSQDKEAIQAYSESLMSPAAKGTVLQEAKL
SR-BI uptake up: SR-BI HDL lipid transfer activation | CHO ldlA[mSR-BI] cells, DiI-HDL uptake fluorescence, 3 h; 100 = double the neutral-control signal | AID 504775 | activation, % at 12.5 µM | actives 0.096% (n = 320,000);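 active = mean replicate activation of at least 60% and every replicate at or above 60%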;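 note: 0% = median plate neutral-control signal and 100% = twice that signal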
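System: LDL receptor-deficient CHO ldlA cells overexpressing murine SR-BI | Timing: 3 h uptake period with compound, 37 °C | Medium: HEPES-buffered (25 mM, pH 7.4) F12 plus 0.5% BSA | Dosing: Single-point compound dose | Signal: Bottom-read fluorescence, 550/595 nm | Read-out: Retained DiI signal reflecting DiI-HDL uptake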
Neddyl block: blocks human cullin neddylation; actives 0.58% (n = 360,000); TR-FRET cullin neddylation, biochemical; inhibition, % at 25 µM; in the data active = inhibition above about 36%
* = called active by the depositor; i = inactive; · = no result shown.

SMILES	UBC13 polyUb	SR-BI DiI inh	SR-BI uptake up	Neddyl block
O=C(NC1CCCC1)c1ccc2c(c1)N(Cc1ccccc1)CCS2	38	10	-10	-77
COc1ccc(C(=O)N2CCN(c3ccc(C(C)=O)cc3)CC2)cc1S(=O)(=O)N1CCCC1	-16	14	-14	21
CSc1nnc2c(=O)[nH]c(=O)n(C)c2n1	·	-10	10	-23
CCc1nc2ccc(C(=O)N3CCCC(C(N)=O)C3)cn2c1N(CCC(C)C)CCN(C)C (stereo not given)	·	·	·	2
CCc1cccc(C)c1NC(=O)COC(=O)c1cc([N+](=O)[O-])ccc1N1CCOCC1	-1	72*	-72	-26
COc1ccc(COc2cc(-c3cccc(OC)c3)nc3ccc(NC(=O)c4ccc(C)cc4)cc23)cc1	-6	72*	-72	24
CCC1Oc2ccc(C)cc2N(CC(=O)NC2CCCCC2)C1=O (stereo not given)	0	89*	-89	0
Cc1cc(-c2cc(-c3ccc(Cl)cc3)on2)nc(NC2CCCC2)n1	11	10	-10	21
COCCn1c(SC(C)C(=O)NCC2CCCO2)nc2sc3c(c2c1=O)CCC3 (stereo not given)	-6	15	-15	-7
CC(=O)c1cccc(OCC(=O)c2cc(C)n(-c3cc(C)on3)c2C)c1	-2	54	-54	0
CN1CCN(c2nc(N3CCN(CCO)CC3)nc3ccccc23)CC1	14	-22	22	45*
Cc1cc(C)c(S(=O)(=O)N2CCOC2CNC(=O)C(=O)NCCc2c[nH]c3ccccc23)c(C)c1 (stereo not given)	3	-196	196*	2
COc1cccc(C(=O)/C=C2\Sc3ccccc3N2C)c1	-2	83*	-83	37
CCOC(=O)/C=c1\s/c(=C\c2c(OCC)ccc3ccccc23)c(=O)n1CC(=O)NCC1CCCO1 (stereo not given)	-12	91*	-91	10
C/C(=N/NC(=O)CSCc1ccc(Cl)cc1)c1cccc(NC(=O)c2ccccc2)c1	1	81*	-81	11
CCOc1ccc(-n2cnc3sc(C)c(C)c3c2=O)cc1	10	71*	-71	2
c1ccc2c(-c3cc(NCc4ccncc4)n4nccc4n3)cccc2c1	·	·	·	34
CCn1c(=O)c2cc(C(=O)N3CCOCC3)sc2c2ccccc21	3	41	-41	48*
O=C(c1ccc(Br)c(S(=O)(=O)N2CCOCC2)c1)N1CCN(C/C=C/c2ccccc2)CC1	·	11	-11	3
O=C(c1ccncc1)N1N=C(c2ccc(Cl)cc2)CC1c1ccccc1O (stereo not given)	7	82*	-82	-2
COc1cc(NC(=O)Nc2nnc([C@H]3C[C@H](O)[C@@H](CO)O3)s2)cc(OC)c1	·	·	·	-7
O=C(CCCCn1ccc(=O)[nH]c1=O)Nc1ccc(O)c(C(=O)O)c1	·	-1	1	39*
COc1ccc([N+](=O)[O-])cc1NC(=O)C(C)N1CCN(C(=O)c2ccco2)CC1 (stereo not given)	-4	72*	-72	-25
O=C(O)CCC1c2cc3c4cc2OC2Oc5cc6c(cc51)C(CCC(=O)O)c1cc5c7cc1OC(O6)c1cc6cc(c1)Oc1cc(cc(C(=O)O)c1)Oc1cc8cc(c1)C(Oc1cc(c(cc1C5CCC(=O)O)C3CCC(=O)O)OC(O4)c1cc(cc(c1)Oc1cc(cc(C(=O)O)c1)O8)Oc1cc(cc(C(=O)O)c1)Oc1cc(cc2c1)Oc1cc(cc(C(=O)O)c1)O6)O7 (stereo not given)	122*	·	·	·
O=C(COc1ccc(Cl)cc1Cl)N1CCCN(C(=O)COc2ccc(Cl)cc2Cl)CC1	6	85*	-85	9
SMILES	UBC13 polyUb	SR-BI DiI inh	SR-BI uptake up	Neddyl block
COC(=O)Cn1c(=NC(=O)c2ccc(OC)cc2)sc2cc(OC)ccc21	39	71*	-71	-189
O=S(Cc1ccc(Cl)cc1)c1ccccc1 (stereo not given)	·	-7	7	-5
CC(C)n1cc(/C=C2/NC(=O)N(c3cccc(Cl)c3)C2=O)c2ccccc21	-4	66	-66	13
COc1cccc(C(=O)NNC2=C(C(=O)C(F)(F)F)CCC2)c1	3	113*	-113	-13
O=C(C[C@H]1C[C@H](C(=O)N2CCOCC2)[C@@]2(CCC3CCCC3)c3[nH]c4ccc(Cl)cc4c3CCN2C1=O)NCC12CC3CC(CC(C3)C1)C2	·	-33	33	-10
CCOc1cc(C(=O)Nc2ccc3c(c2)OCO3)ccc1OC(F)F	2	89*	-89	1
COc1ccc(Nc2cc3n(c(=O)n2)CCc2cc(OC)c(OC)cc2-3)cc1	-3	9	-9	47*
Cc1cc(=O)oc2cc(OCC(=O)NCCCn3ccnc3)ccc12	1	5	-5	27
COc1ccc(N(C)S(=O)(=O)c2ccc(Cl)c(C(=O)NNC(=O)c3ccccc3O)c2)cc1	-9	79*	-79	-2
COc1ccc(C)c2sc(=NC(=O)c3ccccc3)n(C)c12	44	74*	-74	-37
Cc1cc2nc(NC(=O)C3(C)CCN(C)C3)[nH]c2cc1C (stereo not given)	·	·	·	6
CCCN1C(=O)/C(=C\C=C2\N(CC)c3ccccc3C2(C)C)SC1=S	·	87*	-87	-51
O=[N+]([O-])c1ccccc1Nc1c2ccccc2nc2ccccc12	-30	77*	-77	-31
O=c1c2ccccc2nc2n1CCCN2	10	-3	4	52*
COc1ccccc1Cc1c(-c2ccco2)nc2c(C)cc(Br)cn12	·	·	·	i
Cc1ccc(S(=O)(=O)N(C)C[C@@H]2OCCCC[C@H](C)Oc3ccc(NC(=O)Nc4ccc(F)cc4)cc3C(=O)N([C@H](C)CO)C[C@H]2C)cc1	·	·	·	-47
COC(=O)c1ccc2c(=O)n(CCCCCC(=O)O)c(=O)[nH]c2c1	16	-9	9	48*
Cc1cn([C@H]2C[C@H](O)[C@@H](CNCc3ccc(Oc4cc(-n5cccn5)ncn4)cc3)O2)c(=O)[nH]c1=O	·	·	·	1
CCOC(=O)c1c(C)n(-c2ccccc2)c2ccc(O)cc12	-2	69	-69	19
Cc1[nH]nc2c(=S)[nH]c(=O)[nH]c12	·	·	·	-30
COc1ccccc1N(C)S(=O)(=O)c1ccc(C(=O)NNC(=O)c2ccccc2O)cc1	-1	126*	-126	14
CCOC(=O)c1c(-c2ccccc2)n(C)c2ccc(O)cc12	4	20	-20	42*
CCCCC(=O)Nc1nc2c(s1)COc1ccccc1-2	4	3	-3	-16
COc1ccc(S(=O)(=O)N2CCC(C(=O)N[C@@H](C)C(=O)NCc3ccccn3)CC2)cc1	·	·	·	-1
O=C(O)c1cnn2c(-c3ccccc3)ccnc12	-1	-10	10	21
CCCCC(=O)N(C)c1c(CC)nc2c(OCC(=O)C(C)(C)C)cccn12	·	·	·	6
COc1ccc(NS(=O)(=O)c2cc3c4c(c2)CCN4C(=O)CC3)cc1OC	-2	0	0	9
